Inhibition and IC50 data for 37 compounds are collected here from ChEMBL document CHEMBL5338721, “Alkyl-substituted N-methylaryl-N'-aryl-4-aminobenzamides: A new series of small molecule inhibitors for Wip1 phosphatase” (Eur J Med Chem, 2022).

Activity calls are given as the source filed them. The rule behind the calls is not given here.

For the first assay, the target named is T1, Protein phosphatase 1D (Homo sapiens) (UniProt O15297).
T1 sequence (whole entry): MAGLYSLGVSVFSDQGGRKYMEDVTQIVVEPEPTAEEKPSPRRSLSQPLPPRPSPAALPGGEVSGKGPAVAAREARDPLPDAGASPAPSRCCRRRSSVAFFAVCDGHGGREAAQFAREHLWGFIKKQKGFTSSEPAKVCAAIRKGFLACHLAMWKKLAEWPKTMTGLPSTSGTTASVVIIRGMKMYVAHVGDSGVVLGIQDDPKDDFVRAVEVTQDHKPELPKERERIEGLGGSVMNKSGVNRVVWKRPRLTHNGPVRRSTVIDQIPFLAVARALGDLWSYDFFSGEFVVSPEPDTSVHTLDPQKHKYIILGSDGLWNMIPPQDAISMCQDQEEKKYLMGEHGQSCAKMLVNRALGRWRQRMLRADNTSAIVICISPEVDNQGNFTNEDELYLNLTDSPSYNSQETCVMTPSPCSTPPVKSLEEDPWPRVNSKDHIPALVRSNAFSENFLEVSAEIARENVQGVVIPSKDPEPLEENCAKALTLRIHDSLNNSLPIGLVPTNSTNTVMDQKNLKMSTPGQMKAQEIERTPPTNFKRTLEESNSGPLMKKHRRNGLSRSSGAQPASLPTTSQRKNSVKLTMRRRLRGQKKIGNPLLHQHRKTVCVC
Briefly: Inhibition of recombinant human Wip1 (1 to 420 residues) using human ATM phosphopeptide (AFEEG-pS-QSTTIGY) as substrate at 100 uM incubated for 7 mins by Bio-mol green assay. In short, it runs like this: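 Purified recombinant Wip1 (1–420) incubated with compound and 100 μM ATM phosphopeptide for 7 min at 30 °C. Buffer: 50 mM Tris·HCl pH 7.5, EGTA, DTT, CHAPS, 0.1 mg/mL BSA, 30 mM MgCl₂. Phosphate measured by Biomol Green against a standard curve and normalized to no-inhibitor (100%) and no-enzyme (0%). Dose-response used 9–10 points, each in triplicate. IC50 from logistic fit (standard, or variable-slope giving a Hill coefficient).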
Regarding `O=C(NCCCO)C1CCCCC1`, the inhibition (usually the relative decrease from the control value, in per cent) was “inactive”.
On to `Nc1ccccc1CC1CCCCC1`, for which the inhibition result is “inactive”.
Consider `O=C(CC1CCCCC1)NCCCO`, for which the inhibition entry was “inactive”.

The next assay deals with T1, Protein phosphatase 1D (Homo sapiens). Kind of assay: Inhibition of recombinant human Wip1 (1 to 420 residues) using human ATM phosphopeptide (AFEEG-pS-QSTTIGY) as substrate at 100 uM incubated for 7 mins by Bio-mol green assay relative to control. In short, it runs like this:
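Recombinant Wip1 (1–420) with 100 μM ATM phosphopeptide in 50 mM Tris·HCl pH 7.5 buffer with 30 mM MgCl₂, 7 min at 30 °C. Compound given at a single 100 μM concentration. Released phosphate quantified by Biomol Green with a phosphate standard curve. Percent inhibition taken from activity normalized to no-inhibitor (100%) and no-enzyme (0%) controls.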
For `O=C(CCCCC1CCCCC1)NCCCO`, the inhibition was found to be 4%.
Turning to `O=C(CCCC1CCCCC1)NCCCO`, the inhibition is 1%.
For `O=C(O)c1cccc(CNc2ccccc2CCC2CCCCC2)c1`, the inhibition amounted to 88%.
`Nc1ccccc1CCC1CCCCC1`: the inhibition turned out to be 3%.

A further assay has as its target T2, Protein phosphatase 1D (Homo sapiens, UniProt O15297).
T2 sequence (O15297 whole entry): T1 sequence (whole entry)
Briefly: Inhibition of recombinant human Wip1 (1 to 420 residues) using human ATM phosphopeptide (AFEEG-pS-QSTTIGY) as substrate incubated for 7 mins by Bio-mol green assay. In short, it runs like this: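 Released phosphate read by Biomol Green against phosphate standard curve; normalized to no-inhibitor (100%) and no-enzyme (0%). Screen at 100 μM; 9–10-point dose-response in triplicate, logistic fit for IC50 and Hill coefficient.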
For the compound `O=C(Nc1ccc2c(c1)OCO2)c1cccc(CNc2ccc(C(=O)Nc3cccc(OP(=O)(O)O)c3)cc2CC2CCCCC2)c1`, the IC50 (usually the point on the concentration scale where inhibition reaches its midpoint) came to 35.2 µM.
In the case of `Nc1ccc(C(=O)Nc2cccc(OP(=O)(O)O)c2)cc1CC1CCCCC1`, the IC50 is 330 µM.
For the compound `O=C(Nc1cccc(OP(=O)(O)O)c1)c1ccc(NCc2cc3ccccc3o2)c(CC2CCCCC2)c1`, the IC50 was 21.4 µM.
In the case of `O=C(Nc1cccc(OP(=O)(O)O)c1)c1ccc(NCc2ccc(F)cc2)cc1`, the IC50 was 683 µM.
As to `O=C(Nc1cccc(OP(=O)(O)O)c1)c1ccc(NCCCc2ccccc2)c(CC2CCCCC2)c1`, the IC50 came out at 105 µM.
Consider `O=C(Nc1cccc(OP(=O)(O)O)c1)c1ccc(NCc2ccc(F)cc2)c(CC2CCCCC2)c1`, for which the IC50 came to 28.1 µM.
In the case of `O=C(Nc1cccc(OP(=O)(O)O)c1)c1ccc(NCc2cccnc2)c(CC2CCCCC2)c1`, the IC50 amounted to 105 µM.
The same measure, in the same setting: in the case of `O=C(Nc1cccc(OP(=O)(O)O)c1)c1ccc(NCc2ccc3ccccc3c2)c(CC2CCCCC2)c1` it was 274 µM.
For the compound `O=C(Nc1cccc(OP(=O)(O)O)c1)c1ccc(NCc2ccc(-c3ccc(Cl)cc3)cc2)c(CC2CCCCC2)c1`, the concentration for half-maximal inhibition (IC50) came to 332 µM.
Take `O=C(Nc1ccc(OP(=O)(O)O)cc1)c1ccc(NCc2ccc(F)cc2)c(CC2CCCCC2)c1`: the IC50 was determined as 29 µM.
Same read-out and setting: in the case of `COc1ccc(CNc2ccc(C(=O)Nc3cccc(OP(=O)(O)O)c3)cc2CC2CCCCC2)cc1` it was 37 µM; in that of `COC(=O)c1ccc(NCc2cccc(C(=O)O)c2)c(CCC2CCCCC2)c1`, 48.4 µM.
With `CCCCC(CCCC)CNc1ccc(C(=O)Nc2cccc(OP(=O)(O)O)c2)cc1CC1CCCCC1`, the IC50 is 512 µM.
On to `O=C(Nc1cccc(OP(=O)(O)O)c1)c1ccc(NCc2ccc(-c3cccc(Cl)c3)cc2)c(CC2CCCCC2)c1`, for which the half-maximal inhibitory concentration (IC50) came to 48 µM.
As to `O=C(Nc1cccc(OP(=O)(O)O)c1)c1ccc(NCc2cccc(F)c2)c(CC2CCCCC2)c1`, the IC50 was 28.5 µM.
The same measure, in the same setting: in the case of `O=C(Nc1cccc(OP(=O)(O)O)c1)c1ccc(NCc2ccc(-c3cccc(F)c3)cc2)c(CC2CCCCC2)c1` it was 30 µM; in that of `O=C(Nc1cccc(Cl)c1)c1cccc(CNc2ccc(C(=O)Nc3cccc(OP(=O)(O)O)c3)cc2CCC2CCCCC2)c1`, 32.7 µM; in that of `O=C(Nc1cccc(F)c1)c1cccc(CNc2ccc(C(=O)Nc3cccc(OP(=O)(O)O)c3)cc2CC2CCCCC2)c1`, 20.8 µM.
`O=C(O)c1cccc(CNc2ccccc2CC2CCCCC2)c1`: the IC50 was 74.8 µM.
For the compound `COc1cc(OC)cc(-c2ccc(CNc3ccc(C(=O)Nc4cccc(OP(=O)(O)O)c4)cc3CC3CCCCC3)cc2)c1`, the half-inhibitory concentration (IC50) was 18 µM.
Still for that read-out and setting: in the case of `O=C(Nc1cccc(Cl)c1)c1ccc(CNc2ccc(C(=O)Nc3cccc(OP(=O)(O)O)c3)cc2CC2CCCCC2)cc1` it was 11.1 µM.
Consider `O=C(NCCc1ccc(OP(=O)(O)O)cc1)c1ccc(NC(=O)c2ccc(F)cc2)c(CC2CCCCC2)c1`, for which the IC50 came to 36 µM.
In the case of `O=C(Nc1cccc(Cl)c1)c1cccc(C(=O)Nc2ccc(C(=O)Nc3cccc(OP(=O)(O)O)c3)cc2CC2CCCCC2)c1`, the IC50 stood at 7.3 µM.
For the compound `COC(=O)c1ccc(NCc2cccc(C(=O)O)c2)c(CC2CCCCC2)c1`, the IC50 came out at 54.1 µM.
For `O=C(Nc1cccc(OP(=O)(O)O)c1)c1ccc(NC(=O)c2cccc(CNc3cccc(Cl)c3)c2)c(CC2CCCCC2)c1`, the IC50 is 7.2 µM.
Consider `O=C(Nc1cccc(Cl)c1)c1cccc(CNc2ccc(C(=O)Nc3cccc(OP(=O)(O)O)c3)cc2CC2CCCCC2)c1`, for which the IC50 came to 3.8 µM.
`O=C(Nc1cccc(Cl)c1)c1cccc(CNc2ccc(C(=O)Nc3cccc(O)c3)cc2CCC2CCCCC2)c1`: the IC50 came to 1600 µM.
In the case of `COc1cccc(CNc2ccc(C(=O)Nc3cccc(OP(=O)(O)O)c3)cc2CC2CCCCC2)c1`, the IC50 is 139 µM.
On to `O=C(Nc1cccc(OP(=O)(O)O)c1)c1ccc(NCc2ccc(F)cc2)c(Cc2ccccc2)c1`, for which the half-inhibitory concentration (IC50) is 63 µM.
As to `O=C(Nc1cccc(Cl)c1)c1cccc(CNc2ccc(C(=O)Nc3cccc(OP(=O)(O)O)c3)cc2C2CC3CCC2C3)c1` (stereo not given), the IC50 worked out at 24.7 µM.

The target in a further assay is T3, Protein phosphatase 1A (Homo sapiens) (UniProt P35813).
T3 sequence (whole entry): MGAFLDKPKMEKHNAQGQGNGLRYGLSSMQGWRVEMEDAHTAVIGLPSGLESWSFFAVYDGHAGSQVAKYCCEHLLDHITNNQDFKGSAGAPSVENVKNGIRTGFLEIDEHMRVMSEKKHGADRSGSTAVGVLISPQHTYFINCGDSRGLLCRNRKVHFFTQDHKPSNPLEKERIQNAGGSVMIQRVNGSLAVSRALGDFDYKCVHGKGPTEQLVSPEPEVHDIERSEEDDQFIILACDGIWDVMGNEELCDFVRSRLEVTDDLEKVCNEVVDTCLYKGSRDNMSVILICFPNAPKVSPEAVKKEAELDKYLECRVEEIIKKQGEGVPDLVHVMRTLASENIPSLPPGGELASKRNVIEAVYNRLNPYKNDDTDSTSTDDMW
Briefly: Inhibition of PPM1A (unknown origin) using human p38alpha phosphopeptide as substrate upto 100 uM incubated for 7 mins by Biomol green assay. In short, it runs like this: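 Substrate: 100 μM p38α (175–185, 180pT) phosphopeptide, mixed with compound or DMSO, then 8 nM PPM1A added. Buffer: 50 mM Tris·HCl pH 7.5, 0.1 mM EGTA, 1 mM DTT, 1 mM CHAPS, 0.1 mg/mL BSA, 30 mM MgCl₂. Incubation: 7 min at 30 °C. Stopped with Biomol Green, 20 min colour development at room temperature. Released phosphate read at 620 nm against a phosphate standard curve. Compounds tested up to 100 μM.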
In the case of `O=C(Nc1cccc(Cl)c1)c1cccc(C(=O)Nc2ccc(C(=O)Nc3cccc(OP(=O)(O)O)c3)cc2CC2CCCCC2)c1`, the inhibition entry is “inactive”.
Same read-out and setting: in the case of `O=C(Nc1cccc(OP(=O)(O)O)c1)c1ccc(NC(=O)c2cccc(CNc3cccc(Cl)c3)c2)c(CC2CCCCC2)c1` it was “inactive”.
`O=C(Nc1cccc(Cl)c1)c1cccc(CNc2ccc(C(=O)Nc3cccc(OP(=O)(O)O)c3)cc2CC2CCCCC2)c1`: the inhibition result was “inactive”.
